In ChEMBL document CHEMBL3352785, “Study on one-pot four-component synthesis of 9-aryl-hexahydro-acridine-1,8-diones using SiO2-I as a new heterogeneous catalyst and their anticancer activity” (Bioorg Med Chem Lett, 2014) one finds IC50 data, which are given here for 8 compounds.

Values after ≈ are worked out from the molar mass of the structure shown.

Assay [1] has as its system MCF7. Kind of assay: Anticancer activity against human cells MCF7 cells assessed as growth inhibition after 48 hrs by MTT assay. To be noted: MCF7, 48 h. The format is functional, cell-based. The method in brief:
(§1)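 Cells grown in MEM with 10% heat-inactivated FBS, penicillin, streptomycin and amphotericin-B at 37 °C, 5% CO2, and trypsinized with TPVG. Seeded at 1 × 10⁴ cells/well and allowed to adhere for 24 h, then exposed to a range of concentrations for 48 h. MTT (2 mg/mL in PBS) added for 3 h, formazan dissolved in isopropanol, A540 read. Growth inhibition calculated as (control − test)/control × 100.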

The subject of assay [2] is HepG2. As to the kind of experiment: Anticancer activity against human cells HepG2 cells assessed as growth inhibition after 48 hrs by MTT assay. It counts as functional, cell-based. The note with it: HepG2, 48 h. The method in brief: as §1

On to `CC1(C)CC(=O)C2=C(C1)NC1=C(C(=O)CC(C)(C)C1)C2c1cccc(C#N)c1`, for which the values for the IC50 in assay [1] and in assay [2] were 4.7 µg/mL (≈ 12.6 µM) and 1.4 µg/mL (≈ 3.74 µM), respectively.
Consider `COc1ccc(C2C3=C(CC(C)(C)CC3=O)NC3=C2C(=O)CC(C)(C)C3)cc1`, for which the IC50 in assay [1] was found to be 9.6 µg/mL (≈ 25.3 µM); in assay [2], 8.2 µg/mL (≈ 21.6 µM).
For `COc1ccc(C2C3=C(CC(C)(C)CC3=O)NC3=C2C(=O)CC(C)(C)C3)cc1Br`, the IC50 was 5.3 µg/mL (≈ 11.6 µM) in assay [1] and 2.2 µg/mL (≈ 4.8 µM) in assay [2].
Turning to `CCOc1cccc(C2C3=C(CC(C)(C)CC3=O)NC3=C2C(=O)CC(C)(C)C3)c1`, the IC50 came to 4.5 µg/mL (≈ 11.4 µM) in assay [1] and 4.8 µg/mL (≈ 12.2 µM) in assay [2].
Consider `CC1(C)CC(=O)C2=C(C1)NC1=C(C(=O)CC(C)(C)C1)C2c1cc(F)ccc1O`, for which the IC50 worked out at 6.2 µg/mL (≈ 16.2 µM) in assay [1] and 8.6 µg/mL (≈ 22.4 µM) in assay [2].
Regarding `CC1(C)CC(=O)C2=C(C1)NC1=C(C(=O)CC(C)(C)C1)C2c1ccccc1O`, the values for the IC50 in assay [1] and in assay [2] were 5.9 µg/mL (≈ 16.1 µM) and 2.6 µg/mL (≈ 7.11 µM), respectively.
Regarding `COc1ccc(C2C3=C(CC(C)(C)CC3=O)NC3=C2C(=O)CC(C)(C)C3)c(OC)c1`, the IC50 worked out at 5 µg/mL (≈ 12.2 µM) in assay [1] and 1.6 µg/mL (≈ 3.91 µM) in assay [2].
On the same counts, the results for `COc1cccc2c1C(=O)c1c(O)c3c(c(O)c1C2=O)C[C@@](O)(C(=O)CO)C[C@@H]3O[C@H]1C[C@H](N)[C@H](O)[C@H](C)O1` [DOXORUBICIN] are 1.09 µg/mL (≈ 2.01 µM) and 1.21 µg/mL (≈ 2.23 µM).
